Consider 33 compounds from ChEMBL document CHEMBL1157459 (J Med Chem, 2008).

The target in experiment [1] is T1, Gamma-aminobutyric acid receptor subunit rho-1 (Homo sapiens, UniProt P24046). The experiment is described as follows: Antagonist activity at human GABAc Rho1 receptor expressed in Xenopus oocytes assessed as whole cell current production by two electrode voltage clamp method. In kind it is functional, cell-based. To be noted: for Kb: Oocyte. A general note: In two-electrode clamp one electrode senses voltage and the other passes current.

The target in experiment [2] is T2, GABA-A receptor; agonist GABA site (Homo sapiens) (UniProt P14867+P47870+P28472+P48169+P34903+P18505+P47869+P31644+Q16445). Nature of the experiment: Activity at human alpha-1-beta-2-gamma-2L GABAA receptor expressed in Xenopus oocytes assessed as inhibition of current production at 600 uM by two electrode voltage clamp method relative to GABA. The note with it: Oocyte. The experiment is classed as cell-based.

Experiment [3] has as its target T1, Gamma-aminobutyric acid receptor subunit rho-1. Nature of the experiment: Agonist activity at human GABAc Rho1 receptor expressed in Xenopus oocytes assessed as whole cell current production by two electrode voltage clamp method. In kind it is functional, cell-based, Oocyte.
Experiment [4] has as its target T3, Gamma-aminobutyric acid type B receptor subunit 1 (Homo sapiens, UniProt Q9UBS5). Nature of the experiment: Intrinsic activity at human GABAb 1A/2 receptor expressed in Xenopus oocytes assessed as maximum whole cell current production by two electrode voltage clamp method relative to GABA. The experiment is classed as cell-based. The note with it: Oocyte. The method, boiled down: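 Human GABA-B(1A/2) receptors expressed from cRNA (50 ng/50 nL) in Xenopus oocytes held 1-5 days at 18 °C. Voltage clamp at -60 mV in high-K+ buffer (45 mM KCl, 45 mM NaCl, 1 mM MgCl2, 1.8 mM CaCl2, 5 mM HEPES). Responses normalised to the maximal response to 600 µM GABA. Imax and EC50 taken from concentration-response fits. Mean ± SEM, n = 3-5 oocytes.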

For experiment [5], the target named is T3, Gamma-aminobutyric acid type B receptor subunit 1. The experiment is described as follows: Agonist activity at human GABAb 1A/2 receptor expressed in Xenopus oocytes assessed as whole cell current production by two electrode voltage clamp method. The experiment is classed as functional, cell-based, Oocyte.
Experiment [6] addresses T1, Gamma-aminobutyric acid receptor subunit rho-1. Nature of the experiment: Antagonist activity at human GABAc Rho1 receptor expressed in Xenopus oocytes assessed as whole cell current production at 600 uM by two electrode voltage clamp method. In kind it is functional, cell-based. To be noted: Oocyte.
Experiment [7] deals with T3, Gamma-aminobutyric acid type B receptor subunit 1. The experiment is described as follows: Activity at human GABAb 1A/2 receptor expressed in Xenopus oocytes assessed as whole cell current production at 600 uM by two electrode voltage clamp method. In kind it is cell-based. The note with it: Oocyte.
Experiment [8] concerns the target T2, GABA-A receptor; agonist GABA site (Homo sapiens). Nature of the experiment: Agonist activity at human alpha-1-beta-2-gamma-2L GABAA receptor expressed in Xenopus oocytes assessed as inhibition of current production by two electrode voltage clamp method. In kind it is functional, cell-based. To be noted: Oocyte.

The term Kb denotes the equilibrium dissociation constant of an antagonist, usually derived from a functional assay. The term inhibition denotes the relative decrease from the control value, in per cent. A word on the EC50: it is the concentration that produces a half-maximal response. In general, IC50 refers to the concentration at which inhibition is half-maximal.

Calls of active or inactive are those of the source. The calls are words filed in the database; no cut-off is given here.

T3 sequence (Q9UBS5 whole entry): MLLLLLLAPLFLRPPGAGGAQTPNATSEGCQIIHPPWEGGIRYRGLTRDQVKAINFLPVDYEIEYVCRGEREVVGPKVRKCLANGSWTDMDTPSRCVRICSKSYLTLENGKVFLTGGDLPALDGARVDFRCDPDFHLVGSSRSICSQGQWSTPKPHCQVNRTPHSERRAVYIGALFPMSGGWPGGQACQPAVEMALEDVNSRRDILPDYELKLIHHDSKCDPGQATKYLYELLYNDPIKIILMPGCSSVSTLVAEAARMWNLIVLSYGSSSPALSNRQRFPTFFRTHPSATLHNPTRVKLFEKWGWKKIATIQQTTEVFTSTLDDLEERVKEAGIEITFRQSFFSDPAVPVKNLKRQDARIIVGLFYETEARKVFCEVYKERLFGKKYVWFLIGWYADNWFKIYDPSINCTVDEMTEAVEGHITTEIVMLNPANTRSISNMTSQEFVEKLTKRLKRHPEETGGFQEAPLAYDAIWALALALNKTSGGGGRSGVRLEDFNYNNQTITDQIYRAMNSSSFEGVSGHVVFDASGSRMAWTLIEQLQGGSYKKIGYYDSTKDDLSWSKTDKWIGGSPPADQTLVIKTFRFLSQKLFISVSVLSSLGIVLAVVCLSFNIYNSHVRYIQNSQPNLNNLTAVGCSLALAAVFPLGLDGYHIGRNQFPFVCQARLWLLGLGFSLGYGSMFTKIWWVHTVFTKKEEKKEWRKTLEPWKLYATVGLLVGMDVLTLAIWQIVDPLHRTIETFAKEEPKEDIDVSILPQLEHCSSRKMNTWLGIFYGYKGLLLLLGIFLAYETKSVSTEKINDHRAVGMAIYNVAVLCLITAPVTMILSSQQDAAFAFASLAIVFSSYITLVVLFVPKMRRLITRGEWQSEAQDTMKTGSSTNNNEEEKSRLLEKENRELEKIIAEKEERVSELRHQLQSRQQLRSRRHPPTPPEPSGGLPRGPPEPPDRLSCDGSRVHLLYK
T1 sequence (P24046 whole entry): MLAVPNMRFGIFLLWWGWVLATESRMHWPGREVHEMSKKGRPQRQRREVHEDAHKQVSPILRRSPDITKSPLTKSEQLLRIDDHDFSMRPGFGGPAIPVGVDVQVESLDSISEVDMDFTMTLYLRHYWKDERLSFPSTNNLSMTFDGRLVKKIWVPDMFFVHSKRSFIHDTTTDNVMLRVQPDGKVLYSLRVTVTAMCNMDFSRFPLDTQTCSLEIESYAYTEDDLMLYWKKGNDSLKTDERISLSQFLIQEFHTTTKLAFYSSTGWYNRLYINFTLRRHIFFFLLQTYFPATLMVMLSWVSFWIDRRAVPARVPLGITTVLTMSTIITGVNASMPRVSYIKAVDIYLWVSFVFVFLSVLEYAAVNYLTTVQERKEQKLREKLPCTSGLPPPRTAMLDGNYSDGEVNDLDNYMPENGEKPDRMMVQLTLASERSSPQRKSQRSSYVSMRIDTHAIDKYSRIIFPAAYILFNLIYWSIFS

As to `N[C@H]1CC=C(C(=O)O)C1` (stereo in doubt; (S-6)), in experiment [1], the Kb came out at 6.1 µM.

With `CCCCP(=O)(O)C1=CC[C@H](N)C1`, in experiment [2], the inhibition is 24.2%. In experiment [1], the Kb came to 4.97 µM.

With `CP(=O)(O)[C@@H]1CC[C@@H](N)C1`, the antagonist equilibrium constant (Kb) in experiment [1] turned out to be 6.6 µM.

Take `CCCCP(=O)(O)C1=CC[C@@H](N)C1`: the outcome in experiment [2] was inactive. For the same compound, the Kb in experiment [1] was 59.3 µM.

As for `NCCCCC(=O)O`, the Kb in experiment [1] was 20 µM.

For `CC(C)P(=O)(O)C1=CCC(N)C1` (racemic), the inhibition in experiment [2] stood at 8.8%. In addition, the Kb in experiment [1] stood at 13.1 µM.

As to `CP(=O)(O)[C@H]1CC[C@H](N)C1`, in experiment [1], the Kb is 6.6 µM.

As to `NC[C@H]1C[C@@H]1C(=O)O`, the EC50 in experiment [3] came out at 59 µM.

`O=[Se](O)C1CCNCC1`: in experiment [1], the antagonist dissociation constant (Kb) is 0.95 µM.

Take `CP(=O)(O)C1=CC[C@@H](N)C1`: the result in experiment [2] was inactive. The Imax in experiment [4] was determined as 52.3%. Also, in experiment [5], the EC50 is 71.9 µM. Moreover, in experiment [1], the antagonist dissociation constant (Kb) is 18.9 µM.

On to `CP(=O)(O)[C@]1(O)C[C@H](N)C1`, for which the outcome in experiment [6] and in experiment [7] was inactive.

Take `CP(=O)(O)[C@]1(O)C[C@@H](N)C1`: the outcome in experiment [6] and in experiment [7] was inactive.

On to `CP(=O)(O)C1CCNCC1`, for which the Kb in experiment [1] worked out at 6 µM.

As to `CP(=O)(O)C1=CCC(N)C1` (racemic), the inhibition in experiment [2] is 6.2%. Moreover, the Imax in experiment [4] came out at 56.4%. Further, in experiment [5], the EC50 is 51 µM. In addition, the Kb in experiment [1] came to 1.84 µM.

With `NCc1cc(=O)[nH]o1` [MUSCIMOL], the EC50 in experiment [3] was determined as 1.4 µM.

Regarding `CP(=O)(O)[C@H]1C[C@@H](N)C1`, the outcome in experiment [7] was inactive. In addition, the IC50 in experiment [1] is > 100 µM.

Turning to `CP(=O)(O)C1=CCNCC1`, the EC50 in experiment [5] is 500 µM. For the same compound, the Kb in experiment [1] is 2.1 µM.

With `NC/C=C/C(=O)O` [t-4-AMINOCROTONIC ACID (TACA)], in experiment [3], the EC50 stood at 0.4 µM.

With `NC[C@@H]1C[C@@H]1C(=O)O`, in experiment [1], the half-maximal inhibitory concentration (IC50) is > 800 µM.

For the compound `CP(=O)(O)/C=C\CN`, the antagonist dissociation constant (Kb) in experiment [1] stood at 38.9 µM.

With `O=C(O)Cc1c[nH]cn1`, the Kb in experiment [1] came to 1.7 µM.

`CP(=O)(O)[C@H]1CC[C@@H](N)C1`: the antagonist equilibrium constant (Kb) in experiment [1] came out at 1.1 µM.

On to `CP(=O)(O)[C@@H]1CC[C@H](N)C1`, for which the antagonist equilibrium constant (Kb) in experiment [1] was determined as 1.1 µM.

Take `NC1CC=C(P(=O)(O)Cc2ccccc2)C1` (racemic): the inhibition in experiment [2] was 64.1%. The Kb in experiment [1] came to 48.6 µM.

In the case of `NC[C@H]1C[C@H]1C(=O)O`, the EC50 in experiment [3] turned out to be 40 µM.

With `N[C@H]1CC=C(C(=O)O)C1` (stereo in doubt; 6), the ED50 in experiment [8] was determined as 1.1 µM. For the same compound, in experiment [1], the Kb was 6 µM.

For `CCCCP(=O)(O)C1=CCC(N)C1` (racemic), the inhibition in experiment [2] came out at 23.2%. Also, the Kb in experiment [1] came out at 7.24 µM.

On to `Oc1noc2c1CCNC2`, for which the Kb in experiment [1] amounted to 32 µM.

Take `CP(=O)(O)C1=CC[C@H](N)C1`: the inhibition in experiment [2] was 4.1%. Moreover, in experiment [4], the Imax was 75.9%. Also, the EC50 in experiment [5] worked out at 52.2 µM. Besides, the Kb in experiment [1] stood at 0.78 µM.

Regarding `CP(=O)(O)[C@H]1C[C@H](N)C1`, the outcome in experiment [7] was inactive. Also, in experiment [1], the IC50 is > 100 µM.

Turning to `NC[C@@H]1C[C@H]1C(=O)O`, the concentration for a half-maximal effect (EC50) in experiment [3] is 9 µM.

In the case of `CCP(=O)(O)C1=CCC(N)C1` (racemic), in experiment [2], the inhibition amounted to 5.2%. The Kb in experiment [1] was 3.53 µM.

For the compound `NCC(=O)CCC(=O)O` [AMINOLEVULINIC ACID], the concentration for half-maximal inhibition (IC50) in experiment [1] turned out to be 12.9 µM.
